B1: Osa-1-4 twister ribozyme (parent)
chain: CCGCCUAACACUGCCAAUGCCGGUCCCAAGCCCGGAUAAAAGUGGAGGGGGCGG

Variants of: B1
Test: self-cleavage, relative activity (ratio to wild type); higher = more cleavage; co-transcriptional
Procedure, shortened: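 Relative activity is the fraction cleaved divided by that of the wild-type ribozyme. The library came from a DNA template for a 54-nucleotide Oryza sativa twister ribozyme, doped at the 48 positions downstream of the cleavage site with 97 % wild-type base and 1 % of each other base. After 2 h of in vitro transcription at 37 °C with co-transcriptional self-cleavage, the RNA was reverse-transcribed with a template-switching oligonucleotide, amplified by PCR and deep-sequenced, and reads with or without upstream sequence gave the cleavage status.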

First: CCGCCUUACACUGCCAAUGCCGGUCCCAAGCCCGGAUAAAAGUGGAGGGGGCUG
Second: CCGCCUUACACUGCCAAUGCCGGUCCCAAGCCCGGAUAAAAGUGGAGGGGGCAG
The self-cleavage of the first is lower: 0.05 for the first, 0.08 for the second.

Going from CCGCCUUACACUGCCAAUGCCGGUCCCAAGCCCGGAUAAAAGUGGAGGGGGCCG to CCGCCUACCACUGCUAAUGCCGGUCCCAAGCCCGGAUAAAAGUGGAGGGGGCGG, the self-cleavage rises from 0.03 to 0.04.

Going from CCGCCUACCACUGCAAAUGCCGGUCCCAAGCCCGGAUAAAAGUGGAGGGGGCGG to CCGCCUACCACUGCGAAUGCCGGUCCCAAGCCCGGAUAAAAGUGGAGGGGGCGG, the self-cleavage falls from 0.21 to 0.05.

Going from CCGCCUUACACUGCCAAUGCCUGUCCCAAGCCCGGAUAAAAGUGGAGGGGGCGG to CCGCCUUACACUGCCAAUGCCAGUCCCAAGCCCGGAUAAAAGUGGAGGGGGCGG, the self-cleavage rises from 0.06 to 0.09.

CCGCCUUACACUGCCAAUGCCCGUCCCAAGCCCGGAUAAAAGUGGAGGGGGCGG and CCGCCUUACACUGCCAAUGCCGGUCCCAAGCCCGGAUAAAAGUGGAGGGGACGG are the same in self-cleavage: 0.07 for the first, 0.07 for the second.

First: CCGCCUUACACUGCCAAUGCCGGUCCCAAGCCCGGAUAAAAGUGGAGGGGCCGG
Second: CCGCCUUACACUGCCAAUGCCGGUCCCAAGCCCGGAUAAAAGUGGAGGGGUCGG
The self-cleavage of the first is lower: 0.03 for the first, 0.05 for the second.

CCGCCUUACACUGCCAAUGCCGGUCCCAAGCCCGCAUAAAAGUGGAGGGGGCGG and CCGCCUUACACUGCCAAUGCCGGUCCCAAGCCCGAAUAAAAGUGGAGGGGGCGG are the same in self-cleavage: 0.07 for the first, 0.07 for the second.

Going from CCGCCUUACACUGCCAAUGCCGGUCCCAAGCCCGUAUAAAAGUGGAGGGGGCGG to CCGCCUUACACUGCCAAUGCCGGUCCCAAGCCCGGAUAAAAGUGGAGGAGGCGG, the self-cleavage falls from 0.06 to 0.04.

CCGCCUUACACUGCCAAUGCCGGUCCCAAGCCCGGAUAAAAGUGGAGGUGGCGG and CCGCCUUACACUGCCAAUGCCGGUCCCAAGCCCGGAUAAAAGUGGAGGCGGCGG are the same in self-cleavage: 0.03 for the first, 0.03 for the second.

First: CCGCCUUACACUGCCAAUGCCGGUCCCAAGCCCGGAUAAAAGUGGAGGGGGCGU
Second: CCGCCUUACACUGCCAAUGCCGGUCCCAAGCCCGGAUAAAAGUGGAGGGGGCGC
The self-cleavage of the first is higher: 0.11 for the first, 0.06 for the second.

Going from CCGCCUUACACUGCCAAUGCCGGUCCCAAGCCCGGAUAAAAGUGGAGGGGGCGA to CCGCCUUACACUGCCAAUGCCGGUCCCAAGCCGGGAUAAAAGUGGAGGGGGCGG, the self-cleavage falls from 0.07 to 0.03.

Compared with CCGCCUUACACUGCCAAUGCCGGUCCCAAGCCAGGAUAAAAGUGGAGGGGGCGG, CCGCCUUACACUGCCAAUGCCGGUCCCAAGCCUGGAUAAAAGUGGAGGGGGCGG is higher in self-cleavage: 0.03 for the first, 0.08 for the second.

Going from CCGCCUUACACUGCCAAUGCCGGUCCCAAGCCCGGAUAAAAGUGGAGAGGGCGG to CCGCCUUACACUGCCAAUGCCGGUCCCAAGCCCGGAUAAAAGUGGAGCGGGCGG, the self-cleavage rises from 0.02 to 0.03.

First: CCGCCUUACACUGCCAAUGCCGGUCCCAAGCCCGGAUAAAAGUGGAGUGGGCGG
Second: CCGCCUUACACUGCCAAUGCCGGUCCCAAGCCCGGAUAAAAGGGGAGGGGGCGG
The self-cleavage of the first is lower: 0.01 for the first, 0.07 for the second.

First: CCGCCUUACACUGCCAAUGCCGGUCCCAAGCCCGGAUAAAAGCGGAGGGGGCGG
Second: CCGCCUUACACUGCCAAUGCCGGUCCCAAGCCCGGAUAAAAGAGGAGGGGGCGG
The self-cleavage of the first is lower: 0.07 for the first, 0.08 for the second.

CCGCCUUACACUGCCAAUGCCGGUCCCAAGCCCGGAUAAAAGUCGAGGGGGCGG and CCGCCUUACACUGCCAAUGCCGGUCCCAAGCCCGGAUAAAAGUAGAGGGGGCGG are the same in self-cleavage: 0.06 for the first, 0.06 for the second.

Going from CCGCCUUACACUGCCAAUGCCGGUCCCAAGCCCGGAUAAAAGUUGAGGGGGCGG to CCGCCUUACACCGCCAAUGCCGGUCCCAAGCCCGGAUAAAAGUGGAGGGGGCGG, the self-cleavage rises from 0.09 to 0.1.

Compared with CCGCCUUACACGGCCAAUGCCGGUCCCAAGCCCGGAUAAAAGUGGAGGGGGCGG, CCGCCUUACACAGCCAAUGCCGGUCCCAAGCCCGGAUAAAAGUGGAGGGGGCGG is higher in self-cleavage: 0.06 for the first, 0.09 for the second.

CCGCCUUACACUGCCAAUGCCGGUCCCAACCCCGGAUAAAAGUGGAGGGGGCGG and CCGCCUUACACUGCCAAUGCCGGUCCCAAUCCCGGAUAAAAGUGGAGGGGGCGG are the same in self-cleavage: 0.02 for the first, 0.02 for the second.

CCGCCUUACACUGCCAAUGCCGGUCCCAAACCCGGAUAAAAGUGGAGGGGGCGG and CCGCCUUACACUGCCAAUGCCGGUCCAAAGCCCGGAUAAAAGUGGAGGGGGCGG are the same in self-cleavage: 0.06 for the first, 0.06 for the second.

Going from CCGCCUUACACUGCCAAUGCCGGUCCGAAGCCCGGAUAAAAGUGGAGGGGGCGG to CCGCCUUACACUGCCAAUGCCGGUCCUAAGCCCGGAUAAAAGUGGAGGGGGCGG, the self-cleavage rises from 0.04 to 0.06.

Going from CCGCCUUACACUGCCAAUGCCGGUCCCAAGCCCGGAUAAAAGUGGAAGGGGCGG to CCGCCUUACACUGCCAAUGCCGGUCCCAAGCCCGGAUAAAAGUGGAUGGGGCGG, the self-cleavage falls from 0.05 to 0.04.

CCGCCUUACACUGCCAAUGCCGGUCCCAAGCCCGGAUAAAAGUGGACGGGGCGG and CCGCCUUACACUGCCAAUGCCGGUCCCAAGCUCGGAUAAAAGUGGAGGGGGCGG are the same in self-cleavage: 0.04 for the first, 0.04 for the second.

Going from CCGCCUUACACUGCCAAUGCCGGUCCCAAGCGCGGAUAAAAGUGGAGGGGGCGG to CCGCCUUACACUGCCAAUGCCGGUCCCAAGCACGGAUAAAAGUGGAGGGGGCGG, the self-cleavage falls from 0.04 to 0.03.

From the RNAGym collection of RNA variant scans (doi:10.1002/anie.201605470)
